Entries after “also recorded” stand apart in the source; their conditions may differ.
Assays:
BiP-T229A = assay: Fluorescence polarization NR peptide binding; set-up: species or system human; conditions: effect of ATP, WT BiP as positive control
Method in brief: (§1)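 Human BiP proteins (wild type or variant) were made as Smt3 fusions in E. coli BL21(DE3)Gold. They were purified on HisTrap, cut with Ulp1, run over a second HisTrap, then HiTrap Q and Superdex 200, and stored in 5 mM Hepes-KOH pH7.5, 10 mM KCl. Binding of NR peptide (NRLLLTG) was read by fluorescence polarization across serial protein dilutions. Kd was fitted from binding curves; standard errors come from at least 6 assays on more than two protein purifications.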

BiP SBD-Tev-NR = assay: Fluorescence polarization NR peptide binding; set-up: species or system human; conditions: SBD with covalently linked NR peptide; WT BiP SBD as positive control
Method in brief: as §1

BiP-PP (G486P/G493P) [1] = molecular target: T1, BiP-PP (G486P/G493P) (Homo sapiens, UniProt P11021, G486P/G493P); assay: Fluorescence polarization peptide binding affinity
BiP R532E = BiP R532E (Homo sapiens, UniProt P11021, R532E); assay: Fluorescence anisotropy NR peptide binding affinity; conditions: WT BiP as control
Method in brief: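 BiP wild type and mutants were expressed in E. coli BL21(DE3)Gold as Smt3 fusions. Purification was by HisTrap, Ulp1 tag removal, a second HisTrap, HiTrap Q and Superdex 200. Fluorescence polarization/anisotropy binding of NR peptide (NRLLLTG) was measured with serial dilutions of protein, in the presence of ADP or ATP. Kd was calculated from the binding data.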

isolated SBD of BiP = assay: Fluorescence polarization NR peptide binding affinity; set-up: species or system human; conditions: isolated SBD vs full-length BiP
Method in brief: as §1

BiP-L3,4′ = assay: Fluorescence polarization NR peptide binding; set-up: species or system human; conditions: L3,4′ modification (TASDNQP→VGG); WT BiP as positive control
Method in brief: as §1

BiP-PP (G486P/G493P) [2] = molecular target: T1, BiP-PP (G486P/G493P); assay: Fluorescence anisotropy peptide substrate binding kinetics; conditions: F-NR peptide
human BiP [3] = molecular target: T2, human BiP (Homo sapiens, UniProt P11021); assay: Fluorescence polarization NR peptide binding affinity; conditions: WT BiP
Method in brief: as §1

BiP-PP = assay: Single-turnover ATPase assay; type: biochemical, human; conditions: single turn-over
human BiP [4] = molecular target: T2, human BiP; assay: Fluorescence anisotropy peptide substrate binding kinetics
[5] = molecular target: F-NR peptide (labelled NR peptide, sequence NRLLLTG); assay: fluorescence polarisation
BiP [6] = conditions: ref Marcinowski et al., 2011; cited from earlier work
[7] = test system: DnaK-PP (DnaK-G461P/G468P); assay: Single-turnover ATPase assay; type: biochemical, E. coli
BiP [8] = assay: Single-turnover ATPase assay; type: biochemical, human
[9] = molecular target: T3, BiP SBD-L3,4′ (residues 418-636), the SBD part of SBD-L3,4′-Tev-NR (human, UniProt P11021 418-636, L3,4′ (TASDNQP→VGG)); assay: crystal structure
T3 sequence (looked up): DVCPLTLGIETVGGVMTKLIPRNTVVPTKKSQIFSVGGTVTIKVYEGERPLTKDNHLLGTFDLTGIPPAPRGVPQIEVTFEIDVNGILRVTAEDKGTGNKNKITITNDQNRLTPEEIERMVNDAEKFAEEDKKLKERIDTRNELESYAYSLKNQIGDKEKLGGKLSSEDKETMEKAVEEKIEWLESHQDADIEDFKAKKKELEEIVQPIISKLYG

T2 sequence (P11021 19-654): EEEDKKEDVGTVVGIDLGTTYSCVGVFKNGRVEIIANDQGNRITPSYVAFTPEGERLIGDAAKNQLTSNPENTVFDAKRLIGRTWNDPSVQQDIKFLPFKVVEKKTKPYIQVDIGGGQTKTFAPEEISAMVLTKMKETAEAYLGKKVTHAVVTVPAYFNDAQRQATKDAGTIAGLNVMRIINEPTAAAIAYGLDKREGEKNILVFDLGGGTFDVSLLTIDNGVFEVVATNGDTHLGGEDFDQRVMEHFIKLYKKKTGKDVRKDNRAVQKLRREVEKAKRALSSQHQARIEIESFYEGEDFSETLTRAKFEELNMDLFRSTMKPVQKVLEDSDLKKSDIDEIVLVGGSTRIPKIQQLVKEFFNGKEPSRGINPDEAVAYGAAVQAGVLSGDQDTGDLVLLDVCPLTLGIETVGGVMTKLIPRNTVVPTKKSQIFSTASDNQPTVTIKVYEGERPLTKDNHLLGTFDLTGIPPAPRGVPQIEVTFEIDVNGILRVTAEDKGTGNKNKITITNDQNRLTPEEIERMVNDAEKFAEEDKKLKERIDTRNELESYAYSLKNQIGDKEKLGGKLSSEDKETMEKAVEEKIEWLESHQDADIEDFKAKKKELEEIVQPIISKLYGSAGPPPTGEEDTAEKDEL
BiP R532E, sequence (P11021 19-654 R532E): as the sequence (P11021 19-654) above, with R514E counted along it
T1 sequence (P11021 25-654 G486P/G493P limits assumed): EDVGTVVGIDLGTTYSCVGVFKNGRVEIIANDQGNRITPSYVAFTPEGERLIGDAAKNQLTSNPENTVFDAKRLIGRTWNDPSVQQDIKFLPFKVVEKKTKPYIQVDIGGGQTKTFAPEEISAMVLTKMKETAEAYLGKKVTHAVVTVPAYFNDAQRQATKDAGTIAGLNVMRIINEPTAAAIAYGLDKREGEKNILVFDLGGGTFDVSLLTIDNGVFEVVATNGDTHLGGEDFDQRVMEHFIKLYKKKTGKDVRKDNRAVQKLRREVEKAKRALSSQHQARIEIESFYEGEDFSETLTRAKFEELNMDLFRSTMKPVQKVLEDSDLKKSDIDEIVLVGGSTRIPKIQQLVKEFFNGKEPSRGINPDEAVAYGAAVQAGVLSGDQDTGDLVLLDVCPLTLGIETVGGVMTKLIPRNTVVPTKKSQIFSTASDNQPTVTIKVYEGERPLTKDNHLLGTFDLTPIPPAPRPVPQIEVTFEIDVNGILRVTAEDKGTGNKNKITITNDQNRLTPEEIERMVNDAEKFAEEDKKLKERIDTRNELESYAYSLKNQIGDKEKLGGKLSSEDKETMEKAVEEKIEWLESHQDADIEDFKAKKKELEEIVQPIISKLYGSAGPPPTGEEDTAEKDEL

NRLLLTG [NR peptide]
NR peptide binding / affinity, ATP sensitivity (BiP-T229A): binds NR peptide in an ATP-sensitive manner like that of WT BiP; also recorded: significantly reduced affinity for NR peptide in the presence of ATP | binding of free NR peptide (BiP SBD-Tev-NR): Neither BiP SBD-Tev–NR nor SBD-L3,4′-Tev-NR showed appreciable binding; also recorded: completely blocks the binding of free NR peptide | affinity for NR peptide in the presence of ADP (BiP-PP (G486P/G493P) [1]): reduced affinity | affinity for NR peptide in the presence of ADP (BiP R532E; +ADP): normal affinity | affinity for NR peptide in the presence of ATP (BiP R532E; +ATP): higher than that of WT BiP | affinity of isolated SBD for NR peptide (isolated SBD of BiP): affinity comparable to full-length BiP | affinity for NR peptide / NR peptide binding (BiP-L3,4′): drastically compromised the NR peptide binding; also recorded: drastically reduced affinity | binding kinetics in the presence of ADP (BiP-PP (G486P/G493P) [2]): fast binding kinetics | binding affinity in the presence of ADP (human BiP [3]; +ADP): binding affinity is high | affinity for NR peptide in the presence of ATP (human BiP [3]; +ATP): drastically reduced the affinity | NR peptide binding (human BiP [3]; fluorescence polarization, serial dilutions of BiP): binds NR peptide through its SBD and in an ATP-sensitive manner; also recorded: good affinity | stimulation of ATPase activity by NR peptide (BiP-PP): failed to stimulate the ATPase activity; also recorded: little appreciable stimulation | binding kinetics, both on and off rates, relative to DnaK (human BiP [4]; BiP vs DnaK, Fig. S1a,b): much slower than those of DnaK | binding kinetics in the presence of ADP (human BiP [4]; WT BiP, +ADP, F-NR peptide): binding kinetics are slow | binding kinetics in the presence of ATP (human BiP [4]; WT BiP, +ATP, F-NR peptide): fast binding kinetics

human BiP (binding immunoglobulin protein), wild type (from UniProt P11021 19-654) (natural protein)
Kd relative to that of DnaK [5]: 2 times lower

B1: ERdj3: an abundant class I Hsp40 in ER, proposed to be an Hsp40 for BiP (protein)
chain: GRDFYKILGVPRSASIKDIKKAYRKLALQLHPDRNPDDPQAQEKFQDLGAAYEVLSDSEKRKQYDTYGEEGLKDGHQSSHGDIFSHFFGDFGFMFGGTPRQQDRNIPRGSDIIVDLEVTLEEVYAGNFVEVVRNKPVARQAPGKRKCNCRQEMRTTQLGPGRFQMTQEVVCDECPNVKLVNEERTLEVEIEPGVRDGMEYPFIGEGEPHVDGEPGDLRFRIKVVKHPIFERRGDDLYTNVTISLVESLVGFEMDITHLDGHKVHISRDKITRPGAKLWKKGEGLPNFDNNNIKGSLIITFDVDFPKEQLTEEAREGIKQLLKQGSVQKVYNGLQGY
interaction of ERdj3 with BiP in the presence of ADP (BiP [6]): significant interaction with BiP in the presence of ADP | stimulation of ATPase activity by ERdj3 (DnaK; single turn-over): stimulated DnaK’s ATPase activity robustly | stimulation of ATPase activity by ERdj3 ([7]; DnaK-PP, single turn-over): significant stimulation; also recorded: significant stimulation on DnaK-PP although to less extend than that of DnaJ; also recorded: stimulated DnaK-PP significantly | fold of stimulation of ATPase activity by ERdj3 (BiP [8]; ERdj3 at 4 μM, intrinsic ATPase activity set as 1): more than 20 fold | stimulation of ATPase activity by ERdj3 (BiP-PP): Neither ERdj3 (d) nor DnaJ (f) showed appreciable stimulation; also recorded: failed to show any appreciable stimulation

B2: DnaJ: an Hsp40 co-chaperone for DnaK and founding representative of the class I Hsp40s (protein)
chain: MAKQDYYEILGVSKTAEEREIRKAYKRLAMKYHPDRNQGDKEAEAKFKEIKEAYEVLTDSQKRAAYDQYGHAAFEQGGMGGGGFGGGADFSDIFGDVFGDIFGGGRGRQRAARGADLRYNMELTLEEAVRGVTKEIRIPTLEECDVCHGSGAKPGTQPQTCPTCHGSGQVQMRQGFFAVQQTCPHCQGRGTLIKDPCNKCHGHGRVERSKTLSVKIPAGVDTGDRIRLAGEGEAGEHGAPAGDLYVQVQVKQHPIFEREGNNLYCEVPINFAMAALGGEIEVPTLDGRVKLKVPGETQTGKLFRMRGKGVKSVRGGAQGDLLCRVVVETPVGLNERQKQLLQELQESFGGPTGEHNSPRSKSFFDGVKKFFDDLTR
fold of stimulation of ATPase rate by DnaJ (DnaK; DnaJ at 0.4 μM, intrinsic ATPase activity set as 1): ~60 fold | stimulation of ATPase rate by DnaJ relative to WT DnaK ([7]; DnaK-PP vs WT DnaK): about two thirds of that of WT | stimulation of ATPase activity by DnaJ ([7]; DnaK-PP, single turn-over): significant stimulation; also recorded: stimulates the ATPase rate of DnaK-PP drastically; also recorded: stimulated DnaK-PP significantly | stimulation of ATPase activity by DnaJ (BiP [8]; compared with ERdj3): stimulated BiP although to less extend as ERdj3 | stimulation of ATPase activity by DnaJ (BiP-PP): Neither ERdj3 (d) nor DnaJ (f) showed appreciable stimulation; also recorded: failed to stimulate BiP-PP appreciably

B3: NR peptide (sequence NRLLLTG), unlabelled (peptide)
peptide: NRLLLTG
binding result [9]: binds

Source: article PMC4680848 (Structure (London, England : 1993), 2015)
